Measurements from ChEMBL document CHEMBL1132979, “5-HT reuptake inhibitors with 5-HT(1B/1D) antagonistic activity: a new approach toward efficient antidepressants” (J Med Chem, 2000).

Legend:
[1] = molecular target: 5-hydroxytryptamine receptor 1B (Rattus norvegicus, UniProt P28564); test: Binding affinity towards 5-hydroxytryptamine 1B receptor in rat frontal cortex using [125I]iodocyanopindolol as radio-ligand.; type: tissue-based
Rattus norvegicus = species on record: Rattus norvegicus; test: [3H]5-HT reuptake inhibition in Rat brain synaptosomes.; type: functional
[2] = molecular target: T1, 5-hydroxytryptamine receptor 1A (Rattus norvegicus, UniProt P19327); test: Binding affinity towards 5-hydroxytryptamine 1A receptor in rat hippocampus using [3H]8-OH-DPAT as radio-ligand.
T1 sequence (P19327 whole entry): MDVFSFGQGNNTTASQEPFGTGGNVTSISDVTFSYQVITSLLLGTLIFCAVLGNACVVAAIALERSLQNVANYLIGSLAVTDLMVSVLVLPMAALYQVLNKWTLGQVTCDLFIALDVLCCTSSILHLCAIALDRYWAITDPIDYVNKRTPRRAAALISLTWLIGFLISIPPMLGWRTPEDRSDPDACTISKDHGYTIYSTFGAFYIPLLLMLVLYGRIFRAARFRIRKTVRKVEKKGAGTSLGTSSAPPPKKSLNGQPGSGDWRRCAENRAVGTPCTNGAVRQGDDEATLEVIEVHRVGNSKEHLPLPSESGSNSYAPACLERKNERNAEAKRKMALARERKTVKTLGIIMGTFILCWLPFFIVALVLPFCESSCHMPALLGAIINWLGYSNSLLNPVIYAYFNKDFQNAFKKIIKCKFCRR

Cavia porcellus = species on record: Cavia porcellus; test: Sumatriptan induced inhibition of potassium evoked [3H]5-HT release from guinea pig cortex slices; type: functional
In short: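 Cortex slices from male Dunkin-Hartley guinea pigs were loaded with [3H]5-HT for 30 min, then given potassium stimulation. Sumatriptan 3 µM alone (control), or with test compound at 30 nM, 300 nM or 3 µM, was superfused before and during S2. Basal-subtracted S2/S1 ratio is expressed as % of the sumatriptan-only ratio. Mean (±SEM) of 3-4 determinations.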

Oryctolagus cuniculus = species on record: Oryctolagus cuniculus; test: Inhibition of the contractile responses elicited by sumatriptan in rabbit saphenous vein (RSV); type: functional; settings: read-out: pA2 (converted)
In short: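 Isolated rabbit saphenous vein segments held in organ baths. Each segment received two sumatriptan concentration-response curves, the second after 60 min incubation with antagonist or control vehicle. Apparent pA2 was calculated from a single antagonist concentration in at least 3 preparations.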

5-hydroxytryptamine receptor 1B, sequence (P28564 whole entry): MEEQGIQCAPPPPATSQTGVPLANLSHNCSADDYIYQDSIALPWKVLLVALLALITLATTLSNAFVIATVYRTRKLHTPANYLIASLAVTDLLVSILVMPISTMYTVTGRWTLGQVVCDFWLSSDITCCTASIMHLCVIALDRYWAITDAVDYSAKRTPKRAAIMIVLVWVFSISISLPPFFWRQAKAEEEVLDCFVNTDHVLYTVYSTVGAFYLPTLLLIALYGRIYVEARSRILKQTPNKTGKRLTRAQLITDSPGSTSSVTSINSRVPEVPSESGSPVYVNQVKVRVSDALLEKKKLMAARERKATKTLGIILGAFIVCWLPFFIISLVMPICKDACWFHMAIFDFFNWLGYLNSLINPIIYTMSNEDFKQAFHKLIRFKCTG

Compound	IC50 [1] [nM]	IC50 (Rattus norvegicus) [nM]	IC50 [2] [nM]	Release (Cavia porcellus) [%]	Kb (Oryctolagus cuniculus) [nM]
COc1ccc(NC(=O)N2CCc3[nH]c4ccc(F)cc4c3C2)cc1N1CCN(C)CC1	567	469	> 800	–	–
COc1ccc(NC(=O)N2CCC(c3c[nH]c4ccc(F)cc34)CC2)cc1OCCN(C)C	633	4	> 500	–	–
Fc1ccc2[nH]cc(C3CCNCC3)c2c1	–	55	–	–	–
COc1ccc(N)cc1N1CCN(C)CC1	–	> 1000	–	–	–
Fc1ccc2[nH]c3c(c2c1)CNCC3	–	> 100	–	–	–
c1ccc2c(C3CCNCC3)c[nH]c2c1	–	60	–	–	–
COc1ccc(NC(=O)N2CCC(c3c[nH]c4ccc(F)cc34)C2)cc1N1CCN(C)CC1 (stereo not drawn)	233	106	100	–	–
CN1CCC2(CC1)COc1ccc(N)cc12	–	> 1000	–	–	–
NCCc1c[nH]c2ccc(F)cc12	–	130	–	–	–
COc1ccc(NC(=O)N2CCC(c3c[nH]c4ccc(C(N)=O)cc34)CC2)cc1N1CCN(C)CC1	113	472	17	217	15.8
COc1ccc(N)cc1OCCN(C)C	–	> 1000	–	–	–
Fc1ccc2[nH]cc(CCCCN3CCNCC3)c2c1	–	0.15	–	–	–
Cc1nc(-c2ccc(-c3ccc(C(=O)Nc4ccc5c(c4)C4(CCN(C)CC4)CO5)cc3)c(C)c2)no1	2.1	> 1000	–	134	–
Fc1ccc2c(C3CCNCC3)c[nH]c2c1	–	20	–	–	–
COc1ccc(NC(=O)N2CCC(c3c[nH]c4cccc(F)c34)CC2)cc1N1CCN(C)CC1	50	65	300	145	2
COc1ccc(NC(=O)N2CCN(CCCCc3c[nH]c4ccc(F)cc34)CC2)cc1N1CCN(C)CC1	77	0.7	50	120	20
Fc1cccc2[nH]cc(C3CCNCC3)c12	–	60	–	–	–

Compound	IC50 [1] [nM]	IC50 (Rattus norvegicus) [nM]	IC50 [2] [nM]	Release (Cavia porcellus) [%]	Kb (Oryctolagus cuniculus) [nM]
Fc1ccc2[nH]cc(C3CCNC3)c2c1 (stereo not drawn)	–	45	–	–	–
CN1CCC2(CC1)COc1ccc(NC(=O)N3CCC(c4c[nH]c5ccc(F)cc45)CC3)cc12	23	0.2	> 200	125	50.1
COc1ccc(NC(=O)N2CCC(c3c[nH]c4ccccc34)CC2)cc1N1CCN(C)CC1	50	200	400	127	20
N#Cc1ccc2[nH]cc(C3CCNCC3)c2c1	–	58	–	–	–
COc1ccc(NC(=O)N2CCC(c3c[nH]c4cc(F)ccc34)CC2)cc1N1CCN(C)CC1	80	49	667	169	25.1
COc1ccc(NC(=O)N2CCC(c3c[nH]c4ccc(C#N)cc34)CC2)cc1N1CCN(C)CC1	267	1.9	233	167	10
COc1ccc(NC(=O)N2CCC(c3c[nH]c4ccc(F)cc34)CC2)cc1N1CCN(C)CC1	85	21	367	151	15.8
COc1ccc(NC(=O)NCCc2c[nH]c3ccc(O)cc23)cc1N1CCN(C)CC1	467	314	57	–	–
CN1CCC2(CC1)COc1ccc(NC(=O)NCCN3CCC(c4c[nH]c5cc(F)ccc45)CC3)cc12	300	2.2	700	–	–
COc1ccc(NC(=O)N2CCC(CCc3c[nH]c4ccccc34)CC2)cc1N1CCN(C)CC1	120	10	> 300	121	20
COc1ccc(NC(=O)NCCN2CCC(c3c[nH]c4cc(F)ccc34)CC2)cc1OCCN(C)C	133	1.2	233	–	–
COc1ccc(NC(=O)NCCc2c[nH]c3ccc(F)cc23)cc1N1CCN(C)CC1	63	387	27	134	20
c1ccc2c(CCC3CCNCC3)c[nH]c2c1 [INDALPINE]	–	1	–	–	–
COc1ccc(NC(=O)c2ccc(-c3ccc(-c4noc(C)n4)cc3C)cc2)cc1N1CCN(C)CC1 [GR-127935]	–	1000	360	114	0.398
NC(=O)c1ccc2[nH]cc(C3CCNCC3)c2c1	–	> 100	–	–	–
COc1ccc(NC(=O)NCCN2CCC(c3c[nH]c4cc(F)ccc34)CC2)cc1N1CCN(C)CC1	223	1.9	160	–	–
NCCN1CCC(c2c[nH]c3cc(F)ccc23)CC1	–	11	–	–	–
